Results from different studies.
Protocols differ between the studies behind these lines.
Cell line: PC-3
Effect on: cell growth or viability

C=CCOc1ccc2c(C)c(CC)c(=O)oc2c1C
viability (MTT; 125 µg/mL): 95.8%

Cc1nc(N(Cc2ccccc2)c2ccc3c(c2)/C(=C/c2ccccc2)C(=O)N3Cc2ccccc2)c2ccccc2n1 (mixture of isomers)
IC50 (MTT): 0.56 µM

CCCOc1nc(-c2cccc(O)c2)cc(-c2cc3cc(OC)ccc3nc2N2CCOCC2)c1C#N
IC50 (MTT; 72 h): 0.0639 µM

COc1ccc(-c2cc(-c3ccccc3Cl)c3c(=O)n(C)c(=O)n(C)c3n2)cc1
IC50 (MTT; 48 h): 6.79 µM

Cc1nc(Nc2ccc3c(c2)/C(=C/c2ccccc2)C(=O)N3Cc2ccccc2)c2ccccc2n1
IC50 (MTT): > 50 µM

COc1ccc(-c2cc(-c3ccc(Cl)cc3)c3c(=O)[nH]c(=O)[nH]c3n2)cc1
IC50 (MTT; 48 h): 5.24 µM

Cc1nc(Nc2ccc3c(c2)C(C)(C)C(=O)N3)c2ccccc2n1
IC50 (MTT): 34.3 µM

O=C(NO)c1ccc(CNc2nc3cccc(-c4ccc5c(c4)OCO5)n3n2)cc1
GI50 (SRB): 0.63 µM

Cc1nc(Nc2ccc3c(c2)/C(=C/c2ccccc2C)C(=O)N3C)c2ccccc2n1
IC50 (MTT): 15.9 µM

Cc1c(Cc2ccccc2)c(=O)oc2c(C)c(OCC(=O)NN=Cc3ccc([N+](=O)[O-])cc3)ccc12
viability (MTT; 31.25 µg/mL): 31.3%

C=CC(=O)c1cccnc1Nc1cccc(C(F)(F)F)c1
GI50 (SRB; 48 h): 11.4 µM

CCOc1ccc2c(C)c(CC)c(=O)oc2c1C
viability (MTT; 500 µg/mL): 7.6%

COc1ccc(-c2cc(-c3c(OC)cccc3OC)c3c(=O)[nH]c(=O)[nH]c3n2)cc1
IC50 (MTT; 48 h): 41.5 µM

CCc1c(C)c2ccc(OCc3nnc(S)n3N)c(C)c2oc1=O
viability (MTT; 31.25 µg/mL): 58.5%

Cc1nc(Nc2ccc3c(c2)C(C)(C)C(=O)N3C)c2ccccc2n1
IC50 (MTT): 26.3 µM

COc1ccc(-c2cc(-c3ccc(Br)cc3)c3c(=O)n(C)c(=O)n(C)c3n2)cc1
IC50 (MTT; 48 h): 8.58 µM

C=CC(=O)c1cccnc1Nc1cc(C(F)(F)F)ccc1OCc1ccccc1
GI50 (SRB; 48 h): 19 µM

CCc1c(C)c2ccc(OCC(=O)NN=Cc3ccc([N+](=O)[O-])cc3)cc2oc1=O
viability (MTT; 31.25 µg/mL): 22.2%

Cc1nc(NC(=O)N2CCC[C@H]2C(N)=O)sc1-c1ccnc(C(C)(C)C(F)(F)F)c1
IC50 (MTT): 47.7 µM

CCc1c(C)c2ccc(OCC(=O)NNC(=S)Nc3ccccc3)c(C)c2oc1=O
viability (MTT; 1000 µg/mL): 2.47%

COc1ccc(-c2cc(-c3cccc(Br)c3)c3c(=O)[nH]c(=O)[nH]c3n2)cc1
IC50 (MTT; 48 h): 18.5 µM

Cc1c(Cc2ccccc2)c(=O)oc2c(C)c(OCC(=O)NN=Cc3ccc(Cl)cc3)ccc12
viability (MTT; 500 µg/mL): 5.27%

COc1ccc(-c2cc(-c3cc(OC)ccc3OC)c3c(=O)n(C)c(=O)n(C)c3n2)cc1
IC50 (MTT; 48 h): 24.6 µM

Cc1c(Cc2ccccc2)c(=O)oc2c(C)c(OCC(=O)NN=Cc3ccccc3)ccc12
viability (MTT; 62.5 µg/mL): 26.3%

COc1ccc(-c2cc(-c3ccc(Cl)cc3)c3c(=O)n(C)c(=O)n(C)c3n2)cc1
IC50 (MTT; 48 h): 13.5 µM
